Laboratory results published in ChEMBL document CHEMBL1795344, “Design, synthesis and antitumor evaluation of phenyl N-mustard-quinazoline conjugates” (Bioorg Med Chem, 2011).
Activity calls are given as the source filed them. The calls are words filed in the database; no cut-off is given here.

Columns and labels:
[1] = test system: CCRF-CEM; experiment: Cytotoxicity against human CCRF-CEM cells after 72 hrs by XTT assay; type: functional, cell-based
Method in brief: (§1)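 CCRF-CEM and its Taxol- and vinblastine-resistant sublines were incubated 72 h, then given phenazine methosulfate-XTT for 6 h at 37 °C. Absorbance was read at 450 and 630 nm. IC50 came from median-effect analysis of dose-effect data at six or seven concentrations.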

[2] = test system: CCRF-CEM; experiment: Cytotoxicity against human taxol-resistant CCRF-CEM cells after 72 hrs by XTT assay; type: functional, cell-based; method in brief: as §1
[3] = test system: CCRF-CEM; experiment: Cytotoxicity against human vinblastine-resistant CCRF-CEM cells after 72 hrs by XTT assay; type: functional, cell-based; method in brief: as §1
[4] = test system: MX1; experiment: Cytotoxicity against human MX1 cells after 72 hrs by SRB assay; type: functional, cell-based; details: MX1, 72 h
Method in brief: (§2)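 MX-1 and HCT-116 solid tumor cells were exposed 72 h, with growth read by SRB staining on a microplate spectrophotometer. IC50 came from median-effect analysis of dose-effect data at six or seven concentrations.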

[5] = test system: HCT-116; experiment: Cytotoxicity against human HCT116 cells after 72 hrs by SRB assay; type: functional, cell-based; details: HCT-116, 72 h; method in brief: as §2
[6] = test system: MX1; experiment: Antitumor activity against human MX1 cells xenografted in athymic nude Swiss mouse assessed as tumor growth inhibition at 50 and 60 mg/kg, iv every two days for three times followed by 70 mg/kg, iv every two days for two times relative to control; type: functional; design: scale not given: the % may be the effect or the level left
[7] = test system: Mus musculus; experiment: Toxicity in human MX1 cells xenografted athymic nude Swiss mouse assessed as body weight loss at 50 and 60 mg/kg, iv every two days for three times followed by 70 mg/kg, iv every two days for two times relative to control; type: organism-based; details: in vivo
[8] = test system: Mus musculus; experiment: Toxicity in human MX1 cells xenografted athymic nude Swiss mouse assessed as mouse mortality at 50 and 60 mg/kg, iv every two days for three times followed by 70 mg/kg, iv every two days for two times; type: organism-based; details: in vivo
[9] = test system: CCRF-CEM; experiment: Ratio of IC50 for human taxol-resistant CCRF-CEM cells to IC50 for human CCRF-CEM cells; type: functional
[10] = test system: CCRF-CEM; experiment: Ratio of IC50 for human vinblastine-resistant CCRF-CEM cells to IC50 for human CCRF-CEM cells; type: functional
[11] = Cytotoxicity against human H1299 cells after 72 hrs by Alamar blue assay; type: functional, cell-based; details: NCI-H1299, 72 h
Method in brief: (§3)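 H1299 and PC3 cells were exposed 72 h, then given Alamar blue for 6 h at 37 °C. Absorbance was read at 570 and 600 nm. IC50 came from median-effect analysis of dose-effect data at six or seven concentrations.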

[12] = test system: PC-3; experiment: Cytotoxicity against human PC3 cells after 72 hrs by Alamar blue assay; type: functional, cell-based; details: PC-3, 72 h; method in brief: as §3
[13] = test system: Nucleic Acid; experiment: Induction of pEGFP-N1 plasmid DNA interstrand cross-linking at 1 to 20 uM by alkaline agarose gel shift assay; type: nucleic-acid assay
Method in brief: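 pEGFP-N1 plasmid DNA (1500 ng) was incubated with compound (1, 10, 20 μM) in 3 mM NaCl/1 mM sodium phosphate pH 7.4/1 mM EDTA for 2 h at 37 °C. It was then BamHI-linearized, ethanol-precipitated and denatured in 0.5 N NaOH-10 mM EDTA. Samples were run on a 0.8% alkaline agarose gel at 4 °C, 18 V for 22 h, stained with ethidium bromide.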

[14] = test system: PC-3; experiment: Anticancer activity against human PC3 cells xenografted in athymic nude Swiss mouse assessed as tumor growth inhibition at 55 mg/kg, iv every two days for six times relative to control; type: functional; design: scale not given: the % may be the effect or the level left
[15] = test system: MX1; experiment: Antitumor activity against human MX1 cells xenografted in athymic nude Swiss mouse assessed as tumor growth inhibition at 30 mg/kg, iv every two days for three times followed by 40 mg/kg, iv every two days for 5 times relative to control; type: functional; design: scale not given: the % may be the effect or the level left
[16] = test system: Mus musculus; experiment: Toxicity in human MX1 cells xenografted athymic nude Swiss mouse assessed as body weight loss at 30 mg/kg, iv every two days for three times followed by 40 mg/kg, iv every two days for 5 times relative to control; type: organism-based; details: in vivo
[17] = test system: Mus musculus; experiment: Toxicity in human PC3 cells xenografted athymic nude Swiss mouse assessed as body weight loss at 55 mg/kg, iv every two days for six times relative to control; type: organism-based, PC-3; design: dose 55 mg/kg, route intravenous; details: in vivo
[18] = test system: Mus musculus; experiment: Toxicity in human MX1 cells xenografted athymic nude Swiss mouse assessed as mouse mortality at 30 mg/kg, iv every two days for three times followed by 40 mg/kg, iv every two days for 5 times; type: organism-based; details: in vivo
[19] = test system: Mus musculus; experiment: Toxicity in human PC3 cells xenografted athymic nude Swiss mouse assessed as mouse mortality at 55 mg/kg, iv every two days for six times; type: organism-based, PC-3; design: dose 55 mg/kg, route intravenous; details: in vivo

SMILES	IC50 [1]	IC50 [2]	IC50 [3]	IC50 [4]	IC50 [5]	Activity [6]	Activity [7]	Activity [8]	Ratio IC50 [9]	Ratio IC50 [10]	IC50 [11]	IC50 [12]	Activity [13]	Activity [14]	Activity [15]	Activity [16]	Activity [17]	Activity [18]	Activity [19]
O=C(Nc1ccc(N(CCCl)CCCl)cc1)Nc1ccc2ncnc(Nc3ccc(F)c(Cl)c3)c2c1	1000 nM	1160 nM	1140 nM	5380 nM	3360 nM	72%	5%	Non-toxic	1.16	1.14	–	–	–	–	–	–	–	–	–
O=C(Nc1ccc(N(CCCl)CCCl)cc1)Nc1ccc2ncnc(Nc3cccc(Cl)c3F)c2c1	750 nM	1550 nM	1040 nM	4550 nM	3840 nM	–	–	–	2.07	1.39	5520 nM	6290 nM	Active	69%	52%	6%	6%	Non-toxic	Non-toxic
